Data set [1] in a line: Selectivity index, ratio of IC50 for mouse J774.2 cells to IC50 for promastigote form of Leishmania braziliensis MHOM/BR/1975/M2904. The data set is classed as toxicity. The note with it: J774.2 cells, read-out: Ratio IC50.
Data set [2] has as its system Leishmania braziliensis. Put plainly: Antileishmanial activity against promastigote form of Leishmania braziliensis MHOM/BR/1975/M2904 assessed as change in acetate metabolite production at IC25 concentration after 96 hrs by H1-NMR analysis. The data set is classed as functional, MHOM/BR/75/M2904. The essentials:
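Promastigote cultures, initial 5 × 10^5 cells/mL, given the IC25 of compound; controls left untreated. Incubated 96 h at 28 °C, then centrifuged at 400g for 10 min. Excreted metabolites in the medium identified by 1H NMR spectra and compared with untreated control.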

Data set [3] deals with Leishmania infantum. Put plainly: Antileishmanial activity against promastigote form of Leishmania infantum MCAN/ES/2001/UCM-10 infected in J774.2 cells assessed as inhibition of infection in host cells at IC25 concentration incubated for 12 hrs followed by compound washout measured after 48 hrs by microscopic analysis. It is filed as functional. A digest of the protocol:
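J774.2 cells seeded at 1 × 10^4 cells/well on coverslips and cultured 2 days. Infected with promastigotes at 10:1 with drug at IC25 added immediately, for 12 h at 37 °C in 5% CO2. Parasites and drug washed out, then grown 10 days with washing and fresh medium every 48 h. On methanol-fixed, Giemsa-stained slides, % infected cells and amastigotes per infected cell scored from more than 200 host cells. Three determinations.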

The subject of data set [4] is Leishmania infantum. Put plainly: Antileishmanial activity against promastigote form of Leishmania infantum MCAN/ES/2001/UCM-10 assessed as cytoplasmic membrane disruption at IC25 concentration after 96 hrs by […] electron microscopic analysis relative to control. The data set is classed as functional, organism-based. The essentials:
(§1)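 Promastigotes at 5 × 10^5 cells/mL in MTL medium with compound at IC25 for 96 h. Ultrastructure examined by transmission electron microscopy against untreated control parasites.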

The subject of data set [5] is Leishmania infantum. The experiment in a line: Antileishmanial activity against promastigote form of Leishmania infantum MCAN/ES/2001/UCM-10 assessed as disorganized cytoplasm at IC25 concentration after 96 hrs by […] electron microscopic analysis relative to control. It is filed as functional, organism-based. The essentials:
as §1

The test system of data set [6] is Leishmania infantum. Put plainly: Antileishmanial activity against promastigote form of Leishmania infantum MCAN/ES/2001/UCM-10 assessed as swollen mitochondria at IC25 concentration after 96 hrs by […] electron microscopic analysis relative to control. It is filed as functional, organism-based. A digest of the protocol: as §1
The test system of data set [7] is Leishmania infantum. Put plainly: Antileishmanial activity against promastigote form of Leishmania infantum MCAN/ES/2001/UCM-10 assessed as swollen kinetoplast at IC25 concentration after 96 hrs by […] electron microscopic analysis relative to control. The data set is classed as functional, organism-based. The essentials:
as §1

Data set [8] concerns Leishmania infantum. Put plainly: Antileishmanial activity against promastigote form of Leishmania infantum MCAN/ES/2001/UCM-10 assessed as corrugated cytoplasmic membrane at IC25 concentration after 96 hrs by […] electron microscopic analysis. It is filed as functional, organism-based. The essentials:
as §1

Data set [9] has as its system Leishmania infantum. Put plainly: Antileishmanial activity against promastigote form of Leishmania infantum MCAN/ES/2001/UCM-10 assessed as size reduction at IC25 concentration after 96 hrs by […] electron microscopic analysis. It is filed as functional, organism-based. The essentials:
as §1

The subject of data set [10] is Leishmania infantum. The experiment in a line: Antileishmanial activity against promastigote form of Leishmania infantum MCAN/ES/2001/UCM-10 assessed as high electro density at IC25 concentration after 96 hrs by […] electron microscopic analysis. The data set is classed as functional, organism-based. The essentials:
as §1

The test system of data set [11] is Leishmania braziliensis MHOM/BR/75/M2904. Put plainly: Inhibition of promastigote form Leishmania braziliensis MHOM/BR/1975/M2904 Fe-SOD at 12.5 uM by NBT reduction assay relative to control. The essentials:
(§2)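 Promastigotes sonicated in sucrose/Tris-HCl/EDTA buffer, pH 7.8, and centrifuged. Protein precipitating at 35–85% ammonium sulphate desalted into 20 mM potassium phosphate with 1 mM EDTA, pH 7.8. Protein measured by Bradford. Fe-SOD activity read spectrophotometrically as inhibition of NBT reduction by superoxide, with compounds at 0.1–50. IC50 by linear regression of Kc values; three determinations; Newman-Keuls test vs control homogenate.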

In data set [12] the test system is Leishmania infantum. The experiment in a line: Inhibition of promastigote form Leishmania infantum MCAN/ES/2001/UCM-10 Fe-SOD at 5 uM by NBT reduction assay relative to control. The essentials: as §2
The subject of data set [13] is Leishmania braziliensis. The experiment in a line: Antileishmanial activity against promastigote form of Leishmania braziliensis MHOM/BR/1975/M2904 assessed as disorganized flagellar pocket at IC25 concentration after 96 hrs by MET microscopic analysis. The data set is classed as functional. The note with it: MHOM/BR/75/M2904. A digest of the protocol:
as §1

The subject of data set [14] is Leishmania braziliensis. The experiment in a line: Antileishmanial activity against promastigote form of Leishmania braziliensis MHOM/BR/1975/M2904 assessed as disorganized flagellum at IC25 concentration after 96 hrs by MET microscopic analysis. The data set is classed as functional. The following applies: MHOM/BR/75/M2904. The essentials: as §1
Data set [15] relates to Leishmania braziliensis. Put plainly: Antileishmanial activity against promastigote form of Leishmania braziliensis MHOM/BR/1975/M2904 assessed as small vacuoles at IC25 concentration after 96 hrs by MET microscopic analysis. It is filed as functional. The note with it: MHOM/BR/75/M2904. The essentials:
as §1

The subject of data set [16] is Leishmania braziliensis. The experiment in a line: Antileishmanial activity against promastigote form of Leishmania braziliensis MHOM/BR/1975/M2904 assessed as lipid natured cytoplasm at IC25 concentration after 96 hrs by MET microscopic analysis. The data set is classed as functional. The note with it: MHOM/BR/75/M2904. The essentials: as §1
In data set [17] the test system is Leishmania braziliensis. Put plainly: Antileishmanial activity against promastigote form of Leishmania braziliensis MHOM/BR/1975/M2904 assessed as nuclear alterations at IC25 concentration after 96 hrs by MET microscopic analysis. It is filed as functional. The following applies: MHOM/BR/75/M2904. The essentials: as §1
Data set [18] has as its system Leishmania braziliensis. The experiment in a line: Antileishmanial activity against promastigote form of Leishmania braziliensis MHOM/BR/1975/M2904 assessed as empty vacuoles at IC25 concentration after 96 hrs by MET microscopic analysis. It is filed as functional. The note with it: MHOM/BR/75/M2904. The essentials: as §1
Data set [19] deals with Leishmania braziliensis. Put plainly: Antileishmanial activity against promastigote form of Leishmania braziliensis MHOM/BR/1975/M2904 assessed as swollen parasites at IC25 concentration after 96 hrs by MET microscopic analysis. The data set is classed as functional. The following applies: MHOM/BR/75/M2904. A digest of the protocol: as §1
Data set [20] has as its system Leishmania braziliensis. Put plainly: Antileishmanial activity against promastigote form of Leishmania braziliensis MHOM/BR/1975/M2904 assessed as structural disruptions at IC25 concentration after 96 hrs by MET microscopic analysis. It is filed as functional. The following applies: MHOM/BR/75/M2904. The essentials: as §1
Data set [21] concerns Leishmania infantum. The experiment in a line: Antileishmanial activity against promastigote form of Leishmania infantum MCAN/ES/2001/UCM-10 assessed as mortality at IC25 concentration after 96 hrs by […] electron microscopic analysis. It is filed as functional, organism-based. A digest of the protocol:
as §1

The subject of data set [22] is Leishmania braziliensis. The experiment in a line: Antileishmanial activity against promastigote form of Leishmania braziliensis MHOM/BR/1975/M2904 assessed as structural alterations at IC25 concentration after 96 hrs by MET microscopic analysis. It is filed as functional. The note with it: MHOM/BR/75/M2904. The essentials: as §1
Data set [23] relates to Leishmania infantum. The experiment in a line: Antileishmanial activity against promastigote form of Leishmania infantum MCAN/ES/2001/UCM-10 assessed as vacuoles in cytoplasm at IC25 concentration after 96 hrs by […] electron microscopic analysis relative to control. It is filed as functional, organism-based. A digest of the protocol:
as §1

Data set [24] deals with Leishmania infantum. The experiment in a line: Antileishmanial activity against promastigote form of Leishmania infantum MCAN/ES/2001/UCM-10 assessed as death-like aspect vesicles at IC25 concentration after 96 hrs by […] electron microscopic analysis relative to control. It is filed as functional, organism-based. A digest of the protocol: as §1

The source made the active and inactive calls. The calls are words filed in the database; no cut-off is given here.

As a reminder, the inhibition is the drop in the measured response relative to a control, in per cent. High values mean a strong effect, low ones a weak effect.

For `Br.NCCN1CCNCc2cccc(n2)CNCC1`, the selectivity ratio in [1] was 19.6. The Activity in the data set with Leishmania braziliensis [2] came out at 18%.
`Cl.c1cncc(CNCCN2CCNCc3cccc(n3)CNCC2)c1`: the “inhibition (INH)” value in the data set with Leishmania infantum [3] is reported as 84%. Also, the selectivity ratio in data set [1] came out at 20.3. Besides, the outcome in the data set on Leishmania infantum [4], in the data set with Leishmania infantum [5], in the data set on Leishmania infantum [6], in the data set with Leishmania infantum [7], with Leishmania infantum [8] and in the data set on Leishmania infantum [9] was Active. For the same compound, in the data set on Leishmania infantum [10], the outcome was Active. For the same compound, the Activity in the data set with Leishmania braziliensis [2] was -13%. Besides, the inhibition (in data set [11]; in the data set with Leishmania infantum [12]) was 100% each time.
Regarding `Cl.c1ccc(CNCCN2CCNCc3cccc(n3)CNCC2)nc1`, the “inhibition (INH)” value in the data set on Leishmania infantum [3] is given as 77%. The selectivity ratio in [1] stood at 22.5. Further, the outcome in the data set with Leishmania braziliensis [13], in the data set with Leishmania braziliensis [14], in the data set on Leishmania braziliensis [15], with Leishmania braziliensis [16], in the data set on Leishmania braziliensis [18] and with Leishmania braziliensis [19] was Active. The outcome in the data set with Leishmania braziliensis [20] and in the data set with Leishmania infantum [21] was Active. In the data set with Leishmania braziliensis [17], the outcome was inactive. The Activity with Leishmania braziliensis [2] is given as -46%.
`Cl.c1cc2nc(c1)CNCCN(CCNCc1cccc3ccccc13)CCNC2`: in the data set on Leishmania infantum [3], the “inhibition (INH)” value is given as 74%. Besides, the selectivity ratio in data set [1] was 29.7. Also, the result in the data set on Leishmania braziliensis [22] was inactive. Also, the result in the data set with Leishmania infantum [6], in the data set on Leishmania infantum [7], in the data set on Leishmania infantum [23], in the data set on Leishmania infantum [24], with Leishmania infantum [8] and in the data set on Leishmania infantum [9] was Active. Also, the result in the data set with Leishmania infantum [10] was Active. For the same compound, the Activity in the data set with Leishmania braziliensis [2] came out at 8%.

These data come from ChEMBL document CHEMBL2331406, “In vitro activity of scorpiand-like azamacrocycle derivatives in promastigotes and intracellular amastigotes of Leishmania infantum and Leishmania braziliensis” (Eur J Med Chem, 2013).
